# Bioassay records as filed in PubChem BioAssay.
# MEKK2 WT-MEK5: raises or lowers MEK5 binding to wildtype human MEKK2 PB1 domain; Q9Y2U5; binding response (% of control), % at 10 µM; actives 1.1% (n = 290,000); bead flow cytometry, Alexa488-MEK5 binding to MEKK2 WT; actives lie on both sides; in the data active = binding response below about 67% or above about 130%
# Apaf-1 inh: inhibitors of human Apaf-1 apoptosome; actives 0.71% (n = 330,000); O14727; reconstituted apoptosome caspase-3 activity, DEVD-Rh110 fluorescence; inhibition, % at 20 µM; active = inhibition of at least 40% at 20 µM;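 also: plate controls were DMSO wells for no effect and DEVD-CHO caspase inhibitor wells for full effect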
#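 Material: reconstituted apoptosome with Apaf-1, cytochrome c, caspase-9, procaspase-3, dATP; medium: pH 7.5 Hepes buffer with CHAPS, BSA, DTT; also added: cytochrome c and DEVD-Rh110 substrate; timing: 30 min plus 50 min, RT; signal: Rh110 fluorescence intensity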
# MEKK3 PB1 HTS: MEKK3-MEK5 PB1 interaction, increase or decrease; bead-based flow cytometry, Alexa488-MEK5 binding to MEKK3; actives lie on both sides; 0 = blocked by unlabeled MEK5, 100 = vehicle; binding response (% of control), % at 10 µM; actives 1.4% (n = 290,000); AID 1529;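 active = binding response more than 3 SD above or below the average of its plate-row segment, actives on both sides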;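 also: Alexa488 bead fluorescence after subtracting the streptavidin-only scavenger bead signal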
# Target sequence (Q99759 whole entry, looked up): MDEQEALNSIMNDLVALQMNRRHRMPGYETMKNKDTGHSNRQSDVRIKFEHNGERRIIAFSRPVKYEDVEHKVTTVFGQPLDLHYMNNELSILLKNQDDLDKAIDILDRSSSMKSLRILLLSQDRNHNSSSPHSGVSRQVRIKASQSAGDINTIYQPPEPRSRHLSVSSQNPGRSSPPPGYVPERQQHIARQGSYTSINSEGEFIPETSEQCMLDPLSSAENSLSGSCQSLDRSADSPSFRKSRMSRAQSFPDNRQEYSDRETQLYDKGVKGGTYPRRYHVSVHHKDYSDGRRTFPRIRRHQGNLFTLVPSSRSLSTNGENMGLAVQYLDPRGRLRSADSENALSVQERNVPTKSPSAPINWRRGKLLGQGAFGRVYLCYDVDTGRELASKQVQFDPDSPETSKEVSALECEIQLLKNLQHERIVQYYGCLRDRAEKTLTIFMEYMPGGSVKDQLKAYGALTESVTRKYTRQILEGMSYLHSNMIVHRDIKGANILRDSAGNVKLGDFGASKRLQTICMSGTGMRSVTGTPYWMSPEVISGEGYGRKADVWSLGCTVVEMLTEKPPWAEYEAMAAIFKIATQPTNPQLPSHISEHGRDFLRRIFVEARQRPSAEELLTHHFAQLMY
# UBC13 polyUb: inhibitors of human UBC13 polyubiquitin chain formation; actives 0.47% (n = 330,000); AID 485273; inhibition, % at 20 µM; TR-FRET; P61088; in the data active = inhibition above about 45%, passing the limit was not always enough
# MEKK2mut PB1 HTS: signal of MEK5 binding to mutant human MEKK2 PB1 domain; bead flow cytometry, Alexa488-MEK5 binding to MEKK2 mutant; actives 0.35% (n = 290,000); AID 1530; percent response, % at 10 µM; in the data active = percent response above about 24%, passing the limit was not always enough
# MEKK2wt confirm: raises or lowers MEK5 binding to wildtype human MEKK2, retest | binding response (% of control), % at 10 µM | shares compounds with MEKK3 PB1 HTS | bead flow cytometry, Alexa488-MEK5 binding to MEKK2 WT; actives lie on both sides | actives 2.4% (n = 5,900); in the data active = binding response below about 16% or above about 210%; inactive = in between
# MEKK2mut confirm: signal of MEK5 binding to mutant human MEKK2, retest | shares compounds with MEKK3 PB1 HTS | bead flow cytometry, Alexa488-MEK5 binding to MEKK2 mutant | actives 2% (n = 5,900) | AID 1893 | percent response, % at 10 µM; in the data active = percent response mostly above about 71%, no sharp cut-off; inactive = mostly below about 38%;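 also: higher means compound restores mutant binding toward wildtype level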
# MEKK3 confirm: confirmation of inhibitors of MEK5 binding to human MEKK3; shares compounds with MEKK3 PB1 HTS; bead flow cytometry, Alexa488-MEK5 binding to MEKK3; stronger effect = lower value; binding response (% of control), % at 10 µM; actives 1.8% (n = 5,900);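 active = binding response below 72% of control, or above a set upper limit, though filed actives all read lower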;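 also: 100% = DMSO only wells and 0% = binding blocked by excess unlabeled MEK5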
# An asterisk follows results filed as active; . = no result shown; [ ] = another dose, or the depositor's remark. Most compounds without a hit are left out; they make up all but 2.9% or so of the library.
SMILES,MEKK2 WT-MEK5,Apaf-1 inh,MEKK3 PB1 HTS,UBC13 polyUb,MEKK2mut PB1 HTS,MEKK2wt confirm,MEKK2mut confirm,MEKK3 confirm
CCCCNC(=O)c1ccc2nc(-c3ccco3)c(-c3ccco3)nc2c1,94,28,99,-79,4,.,.,.
O=C(NCc1ccc(Cl)cc1)C(=O)NCC(c1ccco1)N1CCOCC1 (stereo not given),107,4,102,17,12,.,.,.
O=C(/C(=C(\[O-])c1ccccc1)[n+]1ccc2ccccc2c1)c1ccc(Cl)cc1,100,14,98,-6,1,.,.,.
O=C(Nc1ccc(C(=O)N2CCCCC2)cc1)c1ccccc1Br,112,-5,105,-11,10,.,.,.
Cc1c(C(=O)Nc2ccc(Cl)cc2)c2ccccn2c1C(=O)c1ccccc1,116,8,126*,12,5,83,-4,87
CC(C)CNC(=O)COC(=O)CNC(=O)c1cc(Cl)cc([N+](=O)[O-])c1,105,-1,149*,-3,0,104,9,109
NS(=O)(=O)c1ccc(N=Nc2c(O)c(C(=O)O)cc3ccccc23)cc1,69,28,65*[inhibitor],-261,-39,96,-4,98
O=C1c2ccccc2C(=O)N1CCCCSc1nc2ccccc2c(=O)n1CCCN1CCOCC1,135,16,143*,14,6,107,-1,102
COc1ccccc1CCNC(C)CCc1ccc(O)cc1 (stereo not given),109,5,106,0,10,.,.,.
O=C(Nc1ccc(C(=O)NCC2CCN(Cc3ccccc3F)CC2)cc1)C1=CSCCO1,108,-4,98,25,0,.,.,.
CCCn1c(-c2cccc([N+](=O)[O-])c2)nc2c1c(=O)[nH]c(=O)n2Cc1ccccc1,97,2,70*[inhibitor],9,-2,105,12,109
O=C(N/N=C/c1cn[nH]c1-c1ccc(Cl)cc1)c1ccc([N+](=O)[O-])cc1,90,19,107,-20,5,.,.,.
CC(OC(=O)c1nn(C)c(=O)c2ccccc12)C(=O)Nc1ccc(S(N)(=O)=O)cc1 (stereo not given),.,-2,.,0,.,.,.,.
CC(C)(C)c1ccc(C(=O)NC(=O)COC(=O)c2ccc(Br)o2)cc1,.,-4,.,-12,.,.,.,.
COC(=O)CNC(=O)COC(=O)c1ccc(Cl)nc1,100,-11,99,-1,0,.,.,.
O=c1cc(-c2ccc(F)cc2)oc2ccccc12,2.0*[inhibitor],-4,2.0*[inhibitor],-3,2,99,6,104
Cc1cccc(C)c1NC(=S)N(C)CCc1ccccn1,103,-5,129*,0,0,105,1,101
COc1ccc(CN2CCN(C)CC2)cc1OCc1ccccc1,82,-11,69*[inhibitor],9,-9,108,7,108
Cc1cc(C)cc(-c2nnc(SCC(=O)NCc3cccs3)o2)c1,-2.0*[inhibitor],-2,1.0*[inhibitor],10,-20,113,6,102
CC(C)(C)c1ccc(S(=O)(=O)n2c(CN3CCOCC3)nc3ccccc32)cc1,120,8,125*,4,6,101,0,102
CC(=O)c1ccc(N2CCN(C(=S)Nc3ccc(Oc4ccccc4)cc3)CC2)cc1,105,-1,107,3,-2,.,.,.
Cc1ccc(Cl)cc1N1CCN(C(=O)c2ccc3c(c2)CCN3S(C)(=O)=O)CC1,98,18,96,3,0,.,.,.
O=S(=O)(Nc1ccc(S(=O)(=O)N2CCCC2)cc1)c1ccc(F)cc1F,.,2,.,-2,.,.,.,.
Nc1nnc(/C=C/c2ccccc2)s1,96,0,95,-4,-4,.,.,.
C=CCN(C(=O)c1ccccn1)C(C(=O)NCc1ccccc1)c1ccccc1F (stereo not given),90,-6,86,2,-7,.,.,.
